OX1R antag-1: antagonists of human orexin 1 receptor; O43613; CHO/OX1R cells, Fluo-8 calcium fluorescence, orexin A; inhibition, % at 5 µM; 330,000 compounds, 0.43% hits; AID 434989;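 active means inhibition above its plate's threshold, mean inhibition of all tested compounds on the plate plus 3 SD, cut at about 37% in these data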;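 further: 0% = orexin A challenge wells and 100% = SB-334867-A antagonist wells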
GPR7 antag: antagonists of human GPR7 (neuropeptides B/W receptor 1); P48145; GPR7-expressing cells, fluorescence antagonist assay; inhibition, % at 4.4 µM; 290,000 compounds, 1.1% hits; AID 1861; in the data active means inhibition above about 16%, passing the limit was not always enough;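 further: cells stimulated with the agonist NPW; 0% = agonist with vehicle and 100% = vehicle without agonist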
OX1R antag-2: OX1R (human) antagonism | 330,000 compounds, 1.8% hits | inhibition, % at 6.6 µM | O43613 | AID 485270 | OX1R-expressing cells, FRET antagonist read-out; in the data active means inhibition mostly above about 38%, no sharp cut-off; inactive means mostly below about 40%;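 further: 0% = agonist challenge alone and 100% = reference antagonist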
TAAR1 antag: antagonists of human TAAR1; CHO RD-HGA16 TAAR1, Fluo-8 calcium fluorescence, antagonist; inhibition, % at 3 µM; 360,000 compounds, 1.5% hits; Q96RJ0;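 active means inhibition above a per-plate cutoff, the mean inhibition of test compounds on that plate plus 3 SD, cut at about 49% in these data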;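 further: 0% = DMSO plus EC80 beta-PEA response and 100% = DMSO alone without agonist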
Target sequence (Q96RJ0 whole entry, looked up): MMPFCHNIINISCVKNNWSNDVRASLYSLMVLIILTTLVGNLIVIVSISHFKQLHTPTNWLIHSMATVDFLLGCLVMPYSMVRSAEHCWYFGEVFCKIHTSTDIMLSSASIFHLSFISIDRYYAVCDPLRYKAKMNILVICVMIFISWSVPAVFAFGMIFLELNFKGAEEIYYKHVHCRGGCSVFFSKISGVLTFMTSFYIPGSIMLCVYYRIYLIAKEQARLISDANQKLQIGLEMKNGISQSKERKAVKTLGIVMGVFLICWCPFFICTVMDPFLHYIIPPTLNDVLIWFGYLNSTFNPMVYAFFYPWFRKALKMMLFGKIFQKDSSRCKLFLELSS
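Assay system: RD-HGA16 CHO cells with stable hTAAR1 and Gα16 / Reagent: EC80 β-phenethylamine stimulus / Doses: 3 µM, single point / Timing: dye loading 75 min at 37 °C, then 30 min room temperature / Measured by: Fluo-8 intracellular calcium dye fluorescence, real-time kinetic reads / Controls: vehicle wells and EC80 agonist wells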
CHO parental Ca: signal in parental CHO cells, OX1R antagonist counter-screen. inhibition, % at 5.6 µM. 330,000 compounds, 0.63% hits. parental CHO-K1, ATP-induced calcium, Fluo-8 fluorescence;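 active means inhibition above that plate's mean sample inhibition plus 3 SD, cut at about 26% in these data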;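 further: 0% = ATP-challenged DMSO wells and 100% = DMSO wells without ATP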
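Material: parental CHO cells / Compound: single nominal dose of 5.6 µM per compound / Signal: Fluo-8 fluorescence / Replicates: singlicate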
TAAR1 agonist: agonists of human TAAR1; Q96RJ0; CHO RD-HGA16 TAAR1, Fluo-8 calcium fluorescence; vehicle wells 0%, saturating PEA agonist 100%; activation, % at 3 µM; 360,000 compounds, 0.99% hits; AID 624467;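 active means activation above the mean activation of all test compounds in the run plus 3 SD, cut at about 38% in these data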
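Test system: RD-HGA16 (CHO) cells co-expressing Gα16 and hTAAR1; dosing: one-point dosing at 3 µM (nominal); timing: 17-24 h seeding, 75 min 37 °C dye, 30 min RT; signal: kinetic Fluo-8 calcium fluorescence; read-out basis: % activation relative to PEA EC100 response; controls: DMSO and PEA EC100; replicates: n 1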
TAAR1 ag conf: confirmation of human TAAR1 agonists; AID 651783; CHO RD-HGA16 TAAR1, Fluo-8 calcium fluorescence; scaled: DMSO 0%, maximal phenethylamine 100%; activation, % at 3 µM; shares compounds with TAAR1 agonist; 2,400 compounds, 82% hits;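 active means activation above a cutoff set at the run's mean compound activation plus 3 SD, cut at about 39% in these data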
Ga16 ag counter: nonselective agonism, TAAR1 counter-screen. 2,400 compounds, 50% hits. CHO-Ga16 parental, Fluo-8 calcium fluorescence; normalized to maximal ATP response, DMSO zero. shares compounds with TAAR1 agonist. activation, % at 3 µM;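 active means activation above the run cutoff, the mean activation over all tested wells plus 3 SD, cut at about 12% in these data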;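 further: 0% = DMSO wells and 100% = maximal ATP response on the peak over basal ratio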
TAAR1 desens: TAAR1 response desensitization, agonist counter-screen; CHO RD-HGA16 hTAAR1, Fluo-8 calcium, beta-PEA response inhibition; 2,400 compounds, 46% hits; AID 651951; shares compounds with TAAR1 agonist; inhibition, % at 3 µM;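 active means inhibition above the run cutoff, the mean inhibition of all test compounds plus 3 SD, cut at about 49% in these data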;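 further: beta-PEA stimulus applied at its EC80; loss of beta-PEA calcium signal after compound pretreatment read as receptor desensitization; 0% = DMSO with beta-PEA at EC80 and 100% = DMSO alone without agonist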
Ga16 antag count: counter-screen for TAAR1 agonists: nonselective Ga16 antagonists; 2,400 compounds, 39% hits; shares compounds with TAAR1 agonist; CHO-Ga16 ATP-induced calcium, Fluo-8 fluorescence; inhibition, % at 3 µM;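 active means inhibition above the plate's mean compound inhibition plus 3 SD, computed per plate, cut at about 22% in these data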;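 further: 0% = EC80 ATP with DMSO and 100% = DMSO wells without ATP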
Starred values were filed as active, the others as inactive; . = no result shown. Hits are enriched below; roughly 4.5% of the tested compounds scored in any of these assays.

SMILES	OX1R antag-1	GPR7 antag	OX1R antag-2	TAAR1 antag	CHO parental Ca	TAAR1 agonist	TAAR1 ag conf	Ga16 ag counter	TAAR1 desens	Ga16 antag count
C[n+]1c2cc(N)ccc2cc2ccc(N)cc21	.	.	.	15.2	.	82.0*	102.7*	123.3*	23.6	42.4*
CC(C)c1ccc(NC(=O)Nc2nc(C(N)C3CCCCC3)cs2)cc1 (stereo not drawn)	.	.	.	5.8	.	54.5*	41.7*	28.7*	33.3	46.4*
Cc1cc(C)c(C#N)c(SCC(=O)c2cc(C)n(CCc3ccccc3)c2C)n1	-4.4	-7.6	27.9	51.9*	45.9*	91.2*	93.0*	2.0	99.9*	16.9
CN(CC(=O)Nc1ccc(Cl)cc1)CC(=O)N1CCc2ccccc21	.	.	.	-29.1	.	2.5	.	.	.	.
Cc1cc(C(=O)CSc2nnnn2-c2ccccc2)c(C)n1CCc1ccccc1	-20.6	0.5	14.1	-3.1	-12.9	57.6*	99.3*	0.2	83.3*	10.8
COc1ccccc1C(=O)NNC(=S)NC(=O)c1sc2ccccc2c1Cl	-4.6	1.7	5.8	80.3*	-6.4	144.8*	139.6*	118.5*	105.7*	93.5*
O=C(N/N=C/c1ccc(OCc2ccc(F)cc2)cc1)c1ccccc1	-0.1	-1.8	26.3	4.7	3.5	43.5*	17.9	2.5	-0.5	0.4
CCCCN1CC(N2CCN(CCN(C)C)CC2)CS1(=O)=O (stereo not drawn)	.	.	.	-7.8	.	2.2	.	.	.	.
Cc1ccccc1C1CC(=O)c2ccccc2C1C (stereo not drawn)	.	.	.	-18.4	.	0.5	.	.	.	.
CC(=O)c1ccc(S(=O)(=O)NCCOc2ccccc2)cc1	.	.	.	-17.2	.	1.3	.	.	.	.
COc1ccc([N+](=O)[O-])cc1NC(=S)NC(C)=O	-12.8	-4.3	12.1	-4.5	-2.1	7.3	.	.	.	.
CCCNC(=O)CCn1c(=S)oc2ccccc21	0.5	-5.0	3.2	-10.4	2.9	2.0	.	.	.	.
CCN(Cc1ccccc1)S(=O)(=O)c1ccc(C(=O)Nc2nnc(-c3ccccc3OC)o2)cc1	-26.0	-5.4	5.6	23.3	-28.6	42.8*	18.9	27.5*	38.8	32.7*
Cc1ccccc1-n1c(=O)cc(N2CCc3ccccc3C2)[nH]c1=O	-12.4	-2.9	-0.7	54.1*	-8.3	92.0*	96.7*	3.2	79.5*	7.2
CC(Oc1ccc(Br)cc1)C(=O)Nc1ccc(S(=O)(=O)Nc2nccs2)cc1 (stereo not drawn)	15.8	11.9	7.5	35.7	27.8	35.1	.	.	.	.
CCOc1ccccc1OCC(=O)NC1CCSc2ccccc21 (stereo not drawn)	.	.	.	8.7	.	-2.8	.	.	.	.
O=C(COC(=O)c1ccc(Cl)cc1)NC1CCCCCC1	6.2	.	11.8	8.8	11.9	42.3*	-3.2	1.6	-7.3	-1.0
CC(=O)CCN1CCSCCS1(=O)=O	.	.	.	8.9	.	0.4	.	.	.	.
CCOc1ccc(-c2c(C(=O)N/N=C/c3ccc(OC)cc3)nnn2-c2nonc2N)cc1	-18.4	-10.2	24.1	4.9	-24.4	50.9*	47.5*	22.9*	3.6	4.5
O=C1CC(O)(C(F)(F)F)Oc2c1ccc1ccccc21 (stereo not drawn)	-4.3	3.2	34.9	46.1	5.9	76.2*	74.8*	69.9*	45.9	39.2*
CCCCCCCCN1C(=O)[C@H](CC(=O)NCCc2ccccc2OC)C[C@@]2(C(=O)OCC)CCC=C12	.	.	.	19.0	.	58.6*	79.5*	-1.3	47.8	1.7
